Experiments:
Rattus norvegicus [1] = test: AUC (0 to 8 hrs) in fasted Sprague-Dawley rat assessed as 8-OH, benzoate ester level at 10 mg/kg dosed through intraduodenal route by LC-MS/MS method; format: ADME, organism-based, Plasma; set-up: time < 8 hr, dose 10 mg/kg, route intraduodenal; conditions: in vivo, other, BLD = below limit of detection
Method in brief: (§1)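 Prodrugs were given intraduodenally to bypass stomach acid. Plasma was sampled at intervals over 8 h, and parent prodrug, the two monoester metabolites and ertapenem were quantified by LC-MS/MS. The lower limit of quantitation was 5 nM. AUC(0–8) was used, and it differed from AUC(0–∞) by ±20%. Vehicles were 30% Captisol or 0.5% methylcellulose, as solution or suspension depending on compound.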

[2] = Stability in pH 7.4 phosphate buffer assessed as compound remaining at 50 uM after 3 hrs by LC-MS/MS method; format: physicochemical; conditions: read-out: Stability
[3] = Stability in pH 6.5 simulated gastrointestinal fluid assessed as compound remaining at 50 uM after 3 hrs by LC-MS/MS method; format: ADME; conditions: read-out: Stability
Method in brief: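 Compounds at 50 μM were incubated in fasted-state simulated intestinal fluid (FaSSIF, pH 6.5) for over 3 h. Percent remaining was determined by LC-MS/MS.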

Rattus norvegicus [4] = test: AUC (0 to 8 hrs) in fasted Sprague-Dawley rat assessed as ertapenem level at 10 mg/kg dosed through intraduodenal route by LC-MS/MS method; format: ADME, organism-based, Plasma; set-up: time < 8 hr, dose 10 mg/kg, route intraduodenal; conditions: in vivo, other; method in brief: as §1
Canis familiaris [5] = test: Oral bioavailability in fasted Beagle dog assessed as assessed as ertapenem and monoetser metabolites level at 10 mg/kg dosed through intraduodenal route by LC-MS/MS method; format: ADME, organism-based, Canis lupus familiaris; conditions: in vivo
Method in brief: (§2)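 Total absorption followed intraduodenal dosing with LC-MS/MS of plasma over 8 h. It was calculated as the combined dose-normalized AUC of circulating parent prodrug, ertapenem and two monoesters, divided by dose-normalized AUC of ertapenem given iv. Vehicle was 30% Captisol or 0.5% methylcellulose.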

Canis familiaris [6] = test: AUC (0 to 8 hrs) in fasted Beagle dog assessed as ertapenem level at 10 mg/kg dosed through intraduodenal route by LC-MS/MS method; format: ADME, organism-based, Canis lupus familiaris, Plasma; set-up: time < 8 hr, dose 10 mg/kg, route intraduodenal; conditions: in vivo, other; method in brief: as §1
Rattus norvegicus [7] = test: AUC (0 to 8 hrs) in fasted Sprague-Dawley rat assessed as 8-OH, C-3 ester level at 10 mg/kg dosed through intraduodenal route by LC-MS/MS method; format: ADME, organism-based, Plasma; set-up: time < 8 hr, dose 10 mg/kg, route intraduodenal; conditions: in vivo, other, BLD = below limit of detection; method in brief: as §1
Canis familiaris [8] = test: (§3) AUC (0 to 8 hrs) in fasted Beagle dog at 10 mg/kg dosed through intraduodenal route by LC-MS/MS method; format: ADME, organism-based, Canis lupus familiaris, Plasma; set-up: time < 8 hr, dose 10 mg/kg, route intraduodenal; conditions: in vivo, other, 8 h, BLD = below limit of detection; method in brief: as §1
[9] = Stability in pH 2.0 simulated gastric fluid assessed as compound degradation to beta-lactam ring open products at 1 uM after 60 mins by LC-MS/MS method; format: ADME; conditions: read-out: Drug degradation
Method in brief: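 Incubation was in simulated gastric fluid (SGF, pH 2.0) for 60 min, with loss to the β-lactam ring-opened product measured by LC-MS/MS.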

Rattus norvegicus [10] = test: AUC (0 to 8 hrs) in fasted Sprague-Dawley rat at 10 mg/kg dosed through intraduodenal route by LC-MS/MS method; format: ADME, organism-based, Plasma; set-up: time < 8 hr, dose 10 mg/kg, route intraduodenal; conditions: in vivo, other, 8 h, BLD = below limit of detection; method in brief: as §1
[11] = Stability in human plasma assessed as compound remaining at 50 uM at 37 degC after 60 mins by LC-MS/MS method; format: ADME, cell-free; conditions: read-out: Stability
Method in brief: (§4)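 Prodrugs were incubated in rat or human plasma for 60 min. Disappearance of prodrug and concomitant appearance of ertapenem were followed by LC-MS/MS, and in selected cases monoesters from partial hydrolysis were also monitored. Ertapenem itself was incubated the same way as a control.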

Canis familiaris [12] = test: AUC (0 to 8 hrs) in fasted Beagle dog assessed as 8-OH, benzoate ester level at 10 mg/kg dosed through intraduodenal route by LC-MS/MS method; format: ADME, organism-based, Canis lupus familiaris, Plasma; set-up: time < 8 hr, dose 10 mg/kg, route intraduodenal; conditions: in vivo, other, BLD = below limit of detection; method in brief: as §1
Rattus norvegicus [13] = test: Oral bioavailability in fasted Sprague-Dawley rat assessed as ertapenem and monoetser metabolites level at 10 mg/kg dosed through intraduodenal route by LC-MS/MS method; format: ADME, organism-based; conditions: in vivo; method in brief: as §2
Canis familiaris [14] = test: Oral bioavailability in fasted Beagle dog assessed as ertapenem level at 10 mg/kg dosed through intraduodenal route by LC-MS/MS method; format: ADME, organism-based, Canis lupus familiaris; conditions: in vivo
Method in brief: (§5)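 After intraduodenal dosing, plasma over 8 h was analysed by LC-MS/MS. Bioavailability was calculated as dose-normalized AUC of ertapenem formed from the prodrug divided by dose-normalized AUC of ertapenem dosed iv. Vehicle was 30% Captisol or 0.5% methylcellulose.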

Canis familiaris [15] = test: AUC (0 to 8 hrs) in fasted Beagle dog assessed as 8-OH, C-3 ester level at 10 mg/kg dosed through intraduodenal route by LC-MS/MS method; format: ADME, organism-based, Canis lupus familiaris, Plasma; set-up: time < 8 hr, dose 10 mg/kg, route intraduodenal; conditions: in vivo, other, BLD = below limit of detection; method in brief: as §1
[16] = Stability in rat plasma assessed as compound remaining at 50 uM at 37 degC after 60 mins by LC-MS/MS method; format: ADME, cell-free; conditions: read-out: Stability; method in brief: as §4
Rattus norvegicus [17] = test: Oral bioavailability in fasted Sprague-Dawley rat assessed as ertapenem level at 10 mg/kg dosed through intraduodenal route by LC-MS/MS method; format: ADME, organism-based; conditions: in vivo; method in brief: as §5
Rattus norvegicus [18] = test: Oral bioavailability in fasted Sprague-Dawley rat assessed as ertapenem and monoetser metabolites level at 7.4 mg/kg dosed through intraduodenal route by LC-MS/MS method; format: ADME, organism-based; conditions: in vivo; method in brief: as §2
Rattus norvegicus [19] = test: AUC (0 to 8 hrs) in fasted Sprague-Dawley rat assessed as ertapenem level at 7.4 mg/kg dosed through intraduodenal route by LC-MS/MS method; format: ADME, organism-based, Plasma; set-up: time < 8 hr, dose 7.4 mg/kg, route intraduodenal; conditions: in vivo, other; method in brief: as §1
Rattus norvegicus [20] = test: AUC (0 to 8 hrs) in fasted Sprague-Dawley rat at 7.4 mg/kg dosed through intraduodenal route by LC-MS/MS method; format: ADME, organism-based, Plasma; set-up: time < 8 hr, dose 7.4 mg/kg, route intraduodenal; conditions: in vivo, other, BLD = below limit of detection; method in brief: as §1
Rattus norvegicus [21] = test: Oral bioavailability in fasted Sprague-Dawley rat assessed as ertapenem level at 7.4 mg/kg dosed through intraduodenal route by LC-MS/MS method; format: ADME, organism-based; conditions: in vivo; method in brief: as §5
[22] = Oral drug absorption in fasted Beagle dog at 10 mg/kg dosed through intraduodenal route by LC-MS/MS method; format: ADME, organism-based, Canis lupus familiaris; set-up: dose 10 mg/kg, route intraduodenal; conditions: in vivo; method in brief: as §2
[23] = as §3; format: ADME, organism-based, Canis lupus familiaris, Plasma; set-up: time < 8 hr, dose 10 mg/kg, route intraduodenal; conditions: Beagle, plasma; method in brief: as §1

| remaining at 3 h, 50 µM [2] | remaining at 3 h, 50 µM [3] | F (Canis familiaris [5]) | degraded at 1 h, 1 µM [9] | remaining at 1 h, 50 µM [11] | AUC (Canis familiaris [15]) | remaining at 1 h, 50 µM [16] | SMILES | other results |
| --- | --- | --- | --- | --- | --- | --- | --- | --- |
| > 95% | > 95% | 3.6% | > 25% | 8% | BLD | 1% | CC(C)C(=O)OCOC(=O)C1=C(S[C@@H]2CN[C@H](C(=O)Nc3cccc(C(=O)OCOC(=O)C(C)C)c3)C2)[C@H](C)[C@@H]2[C@@H]([C@@H](C)O)C(=O)N12 | AUC (Rattus norvegicus [1]): BLD; AUC (Rattus norvegicus [4]): 0.9 µM·h; AUC (Canis familiaris [6]): 2.2 µM·h; AUC (Rattus norvegicus [7]): BLD; AUC (Canis familiaris [8]): BLD; AUC (Rattus norvegicus [10]): BLD; AUC (Canis familiaris [12]): BLD; F (Rattus norvegicus [13]): 1.8%; F (Canis familiaris [14]): 3.6%; F (Rattus norvegicus [17]): 1.8% |
| > 95% | > 95% | – | > 25% | – | – | 0% | Cc1oc(=O)oc1COC(=O)C1=C(S[C@@H]2CN[C@H](C(=O)Nc3cccc(C(=O)OCc4oc(=O)oc4C)c3)C2)[C@H](C)[C@@H]2[C@@H]([C@@H](C)O)C(=O)N12 | F (Rattus norvegicus [18]): 0.8%; AUC (Rattus norvegicus [19]): 0.3 µM·h; AUC (Rattus norvegicus [20]): BLD; F (Rattus norvegicus [21]): 0.8% |
| > 95% | > 95% | 0.1% | > 25% | 92% | BLD | 97% | CC(C)CCC[C@@H](C)[C@H]1CC[C@H]2[C@@H]3CC=C4C[C@@H](OC(=O)COC(=O)c5cccc(NC(=O)[C@@H]6C[C@H](SC7=C(C(=O)OCC(F)(F)F)N8C(=O)[C@H]([C@@H](C)O)[C@H]8[C@H]7C)CN6)c5)CC[C@]4(C)[C@H]3CC[C@]12C | Fa [22]: < 0.1%; AUC (Canis familiaris [6]; BLD = below limit of detection): BLD; AUC(0-t) at 8 h [23]: < 0.1 µM·h; F (Canis familiaris [14]; BLD = below limit of detection): BLD |
